Usually Ki stands for the equilibrium dissociation constant of an inhibitor or competing ligand from its target. Low values mean higher affinity, high ones lower affinity. As a reminder, the EC50 is the concentration needed to bring the measured effect to its halfway point. A higher EC50 goes with a need for much substance.

Structures are written as SMILES.

Experiment [1] concerns the target T1, Neuronal acetylcholine receptor subunit alpha-7 (Rattus norvegicus, UniProt Q05941). In words: Binding affinity in rat hippocampi against Nicotinic acetylcholine receptor alpha7. Format: tissue-based, Hippocampus. Summed up: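 Incubated with 5 nM [¹²⁵I]α-bungarotoxin and 1 mg/mL BSA for 2 h at 21 °C. Collected on GF/C filters pretreated with 1% BSA/0.01% PEI. IC50 from six concentrations in triplicate.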

In experiment [2] the target is Neuronal acetylcholine receptor; alpha4/beta2 (Rattus norvegicus, UniProt P09483+P12390). In words: Binding affinity in rat forebrain against Nicotinic acetylcholine receptor alpha4-beta2. Summed up: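 Captured on GF/B filters treated with 0.01% PEI and counted by scintillation. Nonspecific binding taken with 100 µM carbachol. IC50 fitted from five concentrations run in triplicate.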

In experiment [3] the target is T1, Neuronal acetylcholine receptor subunit alpha-7. In words: Potency was determined by measuring current activation in Xenopus oocytes expressing rat alpha-7 nAChRs. Type of experiment: cell-based, Oocyte. Summed up:
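Xenopus oocytes injected with cRNA for rat α7 nAChR and recorded 3-10 days after injection. Read-out is evoked current activation. Intrinsic activity scaled in each oocyte to the current elicited by 3 mM acetylcholine, set as 100%.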

T1 sequence (Q05941 whole entry): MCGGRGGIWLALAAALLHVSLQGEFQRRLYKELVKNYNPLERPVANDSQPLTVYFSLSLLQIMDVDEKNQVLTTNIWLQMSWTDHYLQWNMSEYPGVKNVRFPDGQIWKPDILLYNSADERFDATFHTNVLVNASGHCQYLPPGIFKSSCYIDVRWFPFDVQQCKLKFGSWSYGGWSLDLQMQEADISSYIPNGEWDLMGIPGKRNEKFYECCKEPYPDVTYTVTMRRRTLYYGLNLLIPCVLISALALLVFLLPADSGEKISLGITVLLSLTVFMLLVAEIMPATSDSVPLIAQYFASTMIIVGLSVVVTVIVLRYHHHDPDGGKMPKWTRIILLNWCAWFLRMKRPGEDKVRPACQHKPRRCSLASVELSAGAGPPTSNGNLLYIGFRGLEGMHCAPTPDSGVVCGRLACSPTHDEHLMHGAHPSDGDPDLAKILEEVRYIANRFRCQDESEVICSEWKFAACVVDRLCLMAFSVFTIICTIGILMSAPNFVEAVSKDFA
Sequence of Neuronal acetylcholine receptor; alpha4/beta2 (P09483 whole entry): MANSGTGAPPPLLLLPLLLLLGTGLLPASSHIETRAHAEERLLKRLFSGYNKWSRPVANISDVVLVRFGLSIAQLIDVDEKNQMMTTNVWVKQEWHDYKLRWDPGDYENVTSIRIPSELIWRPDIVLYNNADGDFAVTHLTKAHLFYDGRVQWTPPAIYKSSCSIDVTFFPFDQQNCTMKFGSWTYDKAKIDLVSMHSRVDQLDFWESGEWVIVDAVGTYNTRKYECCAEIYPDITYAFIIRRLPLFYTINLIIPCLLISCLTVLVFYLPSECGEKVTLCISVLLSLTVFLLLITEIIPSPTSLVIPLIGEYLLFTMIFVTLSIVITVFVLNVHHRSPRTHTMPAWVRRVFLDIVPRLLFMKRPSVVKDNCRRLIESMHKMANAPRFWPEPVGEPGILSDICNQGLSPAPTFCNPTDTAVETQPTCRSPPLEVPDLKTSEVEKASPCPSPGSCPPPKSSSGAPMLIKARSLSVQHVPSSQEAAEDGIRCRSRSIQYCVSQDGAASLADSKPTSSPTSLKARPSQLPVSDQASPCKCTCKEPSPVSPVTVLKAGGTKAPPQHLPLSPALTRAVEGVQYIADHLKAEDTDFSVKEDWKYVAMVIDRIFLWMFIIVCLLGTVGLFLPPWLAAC
Sequence of Neuronal acetylcholine receptor; alpha4/beta2 (P12390 whole entry): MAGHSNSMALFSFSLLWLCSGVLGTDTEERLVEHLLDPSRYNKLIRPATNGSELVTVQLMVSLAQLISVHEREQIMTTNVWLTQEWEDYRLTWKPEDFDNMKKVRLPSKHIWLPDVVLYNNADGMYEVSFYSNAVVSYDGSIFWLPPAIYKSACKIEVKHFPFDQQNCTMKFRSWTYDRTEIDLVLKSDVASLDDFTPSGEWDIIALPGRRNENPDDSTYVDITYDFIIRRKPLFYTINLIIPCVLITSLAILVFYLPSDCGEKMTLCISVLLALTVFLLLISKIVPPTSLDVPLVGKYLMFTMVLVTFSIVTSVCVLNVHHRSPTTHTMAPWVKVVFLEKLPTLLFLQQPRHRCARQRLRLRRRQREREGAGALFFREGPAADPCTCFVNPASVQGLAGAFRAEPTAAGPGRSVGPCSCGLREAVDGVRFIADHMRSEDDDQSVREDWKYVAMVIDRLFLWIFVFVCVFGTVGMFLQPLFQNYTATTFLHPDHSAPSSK

Regarding `CCN1CC2(CN3CCC2CC3)OC1=O` (configuration not stated), the values for the inhibition constant (Ki) in experiment [1] and in experiment [2] were 0.69 µM and 0.17 µM, respectively.

Consider `CN1C(=O)NCC12CN1CCC2CC1` (configuration not stated), for which, in experiment [1], the Ki was greater than 13 µM.

In experiment [1], `O=C1NC2(CO1)CN1CCC2CC1` (configuration not stated) returned a Ki greater than 4.3 µM.

In experiment [1], `O=C1CC2(CN1)CN1CCC2CC1` (configuration not stated) yielded a Ki of 4 µM.

Regarding `O=C1NCC2(CN3CCC2CC3)N1` (configuration not stated), the Ki in experiment [1] is greater than 13 µM.

With `O=C1NCC2(CN3CCC2CC3)O1` (single isomer, unassigned; (-)), in experiment [3], the EC50 was found to be 21000 µM.
